One compound from ChEMBL document CHEMBL1145774, “Synthesis and biological effects of novel 2-amino-3-naphthoylthiophenes as allosteric enhancers of the A1 adenosine receptor” (J Med Chem, 2003) can be followed below.

The structures appear in SMILES notation.

What is called inhibition is how much of the control response was suppressed. A high value points to a strong effect.

Assay [1] concerns the target T1, Adenosine receptor A1 (Homo sapiens) (UniProt P30542).
T1 sequence (whole entry): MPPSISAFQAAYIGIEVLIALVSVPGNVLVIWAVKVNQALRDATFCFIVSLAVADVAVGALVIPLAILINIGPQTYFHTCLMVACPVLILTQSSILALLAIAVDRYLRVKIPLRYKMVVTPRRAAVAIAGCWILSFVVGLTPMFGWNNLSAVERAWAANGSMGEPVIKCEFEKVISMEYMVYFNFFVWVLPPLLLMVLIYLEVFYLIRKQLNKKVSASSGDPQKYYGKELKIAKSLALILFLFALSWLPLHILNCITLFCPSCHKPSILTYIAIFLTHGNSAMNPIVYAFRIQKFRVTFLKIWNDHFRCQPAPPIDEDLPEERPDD
The experiment in a line: Percent change in cAMP content of CHO (Chinese hamster ovary) cells expressing human Adenosine A1 receptor at 10 uM. The format is functional, cell-based. The essentials: (§1)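 CHO cells stably expressing human A1 receptor (~8000 fmol/mg protein) were grown in Ham's F-12 with 10% FBS and G-418 for 48 h to confluence. HCl (50 mM final) stopped the reaction, and cAMP was measured by radioimmunoassay. Values are % change versus no-compound control, mean ± SEM of six experiments.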

The target of assay [2] is T1, Adenosine receptor A1 (Homo sapiens). The experiment in a line: Dissociation of [3H]CCPA from Adenosine A1 receptor in CHO cells at 10 uM as percent K-1. In kind it is cell-based. The essentials: (§2)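 [3H]CCPA was bound to ADA-treated CHO:hA1 membranes in 50 mM Tris-HCl pH 7.4 at 25 °C. Dissociation was started by adding R-PIA (1 µM) with test agent (10 µM), and specific binding was measured 2–180 min afterwards. Kinetic fits gave t1/2 and K-1, expressed as % change from control. Values are the mean of three experiments.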

The target in assay [3] is T2, Adenosine receptor A3 (Homo sapiens) (UniProt P0DMS8).
T2 sequence (whole entry): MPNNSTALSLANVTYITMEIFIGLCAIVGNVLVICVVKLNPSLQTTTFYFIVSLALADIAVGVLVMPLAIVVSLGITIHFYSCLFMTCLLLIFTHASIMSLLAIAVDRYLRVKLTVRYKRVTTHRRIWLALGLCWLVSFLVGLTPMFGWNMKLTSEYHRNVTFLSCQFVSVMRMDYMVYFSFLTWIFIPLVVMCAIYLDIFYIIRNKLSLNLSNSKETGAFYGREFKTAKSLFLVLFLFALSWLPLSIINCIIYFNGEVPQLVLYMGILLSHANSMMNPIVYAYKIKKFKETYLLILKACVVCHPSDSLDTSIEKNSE
The experiment in a line: Ability to displace the binding of [3H]-MRE 3008-F20 to the ligand binding site of CHO:hA3 (human Adenosine receptor) at concentration of 10 uM. The essentials:
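Assays used 2 nM [3H]MRE 3008F20 on CHO:hA3 membranes (100 µg protein, ADA-treated) for 150 min at 4 °C, in Tris-HCl with MgCl2 and 1 mM EDTA, pH 7.4, with compound from DMSO (1% final). Bound ligand was separated by filtration. Results are % displacement by 10 µM compound, ±STD, n = 3.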

Assay [4] has as its target Adenosine receptor A2a (Homo sapiens) (UniProt P29274). The experiment in a line: Ability to displace the binding of [3H]-ZM 241385, to the ligand binding site of CHO:hA2A (human Adenosine A2A receptor) at concentration of 10 uM. The essentials:
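CHO:hA2A membranes (100 µg protein, ADA-treated) were incubated with 2 nM [3H]ZM 241385 in Tris-HCl with MgCl2, pH 7.4, for 60 min at 4 °C, with compound from DMSO (1% final). Nonspecific binding was taken with 1 µM ZM241385. After filtration, results are % displacement by 10 µM compound, ±STD, n = 3.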

Assay [5] concerns the target T1, Adenosine receptor A1 (Homo sapiens). The experiment in a line: Percent change in cAMP content of CHO (Chinese hamster ovary) cells expressing human Adenosine A1 receptor at 0.1 uM. In kind it is functional, cell-based. The essentials:
as §1

Assay [6] shares this target. The experiment in a line: Ability to displace the binding of [3H]DPCPX to the ligand binding site of CHO:hA1 (human Adenosine A1 receptor) at concentration of 10 uM. The essentials:
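Membranes came from hypotonic lysis of CHO:hA1 cells, a 100 000g pellet and ADA 2 U/mL treatment for 30 min at 37 °C. Membranes (100 µg protein) were incubated with 1 nM [3H]DPCPX in Tris-HCl pH 7.4 for 150 min at 25 °C, with compound added from DMSO (1% final). Nonspecific binding was taken with 1 µM DPCPX, and bound ligand was separated on GF/B filters.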

The target is the same in assay [7]. The experiment in a line: Dissociation rate of [3H]CCPA from Adenosine A1 receptor expressing CHO cells at 10 uM as percent t1/2. In kind it is cell-based. The essentials: as §2
For assay [8] the target is unchanged. The experiment in a line: Percent change in cAMP in CHO cells expressing human Adenosine A1 receptor at 1 uM. In kind it is functional, cell-based. The essentials: as §1
Assay [9] has the same target. The experiment in a line: Percent change in cAMP content of CHO (Chinese hamster ovary) cells expressing human Adenosine A1 receptor at 0.01 uM. In kind it is functional, cell-based. The essentials:
as §1

Sequence of Adenosine receptor A2a (Homo sapiens) (P29274 whole entry): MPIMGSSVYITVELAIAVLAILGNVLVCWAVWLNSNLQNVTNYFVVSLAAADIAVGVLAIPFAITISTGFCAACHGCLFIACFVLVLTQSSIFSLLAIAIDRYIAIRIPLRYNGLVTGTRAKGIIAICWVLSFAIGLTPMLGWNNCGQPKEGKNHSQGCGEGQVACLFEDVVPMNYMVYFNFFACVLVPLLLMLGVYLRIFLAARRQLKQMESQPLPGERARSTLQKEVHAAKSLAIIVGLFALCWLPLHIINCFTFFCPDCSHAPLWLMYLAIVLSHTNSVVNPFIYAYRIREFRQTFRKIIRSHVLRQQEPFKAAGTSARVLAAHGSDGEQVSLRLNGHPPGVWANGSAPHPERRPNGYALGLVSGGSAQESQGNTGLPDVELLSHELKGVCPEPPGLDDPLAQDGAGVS

As to `Cc1sc(N)c(C(=O)c2cccc3ccccc23)c1C`, the Change was -45% in [1], -3% in assay [5], 6% in assay [8] and -0.6% in [9]. This compound yielded a K-1 decrease in assay [2] of 46%. For the same compound, the inhibition was 18% in assay [3], -0% in assay [4] and -0% in [6]. This compound also gave a T1/2 increase in assay [7] of 85%.
